Measurements reported in ChEMBL document CHEMBL1782035, “Synthesis and SAR of piperazine amides as novel c-jun N-terminal kinase (JNK) inhibitors” (Bioorg Med Chem Lett, 2009).
Activity calls are given as the source filed them. No cut-off for these calls is given here.

Columns and labels:
[1] = target: Mitogen-activated protein kinase 8 (Homo sapiens, UniProt P45983); assay: Inhibition of JNK1 using biotinylated ATF2 and ATP substrates by HTRF assay
Summary of the method: (§1)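 HTRF kinase assay with final JNK1 at 0.1 nM or JNK3 at 0.3 nM, biotinylated ATF-2 at 0.4 nM and ATP at 1 μM. Phospho-Thr71-ATF-2 product was detected with a Europium-cryptate anti-phospho-Thr71-ATF-2 antibody and a streptavidin-allophycocyanin-XL acceptor. 10-point dose-response curves were run in duplicate, and IC50 was obtained from a four-parameter logistic fit.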

[2] = target: Mitogen-activated protein kinase 10 (Homo sapiens, UniProt P53779); assay: Inhibition of JNK3 using biotinylated ATF2 and ATP substrates by HTRF assay; summary of the method: as §1
Sequence of Mitogen-activated protein kinase 10 (P53779 whole entry): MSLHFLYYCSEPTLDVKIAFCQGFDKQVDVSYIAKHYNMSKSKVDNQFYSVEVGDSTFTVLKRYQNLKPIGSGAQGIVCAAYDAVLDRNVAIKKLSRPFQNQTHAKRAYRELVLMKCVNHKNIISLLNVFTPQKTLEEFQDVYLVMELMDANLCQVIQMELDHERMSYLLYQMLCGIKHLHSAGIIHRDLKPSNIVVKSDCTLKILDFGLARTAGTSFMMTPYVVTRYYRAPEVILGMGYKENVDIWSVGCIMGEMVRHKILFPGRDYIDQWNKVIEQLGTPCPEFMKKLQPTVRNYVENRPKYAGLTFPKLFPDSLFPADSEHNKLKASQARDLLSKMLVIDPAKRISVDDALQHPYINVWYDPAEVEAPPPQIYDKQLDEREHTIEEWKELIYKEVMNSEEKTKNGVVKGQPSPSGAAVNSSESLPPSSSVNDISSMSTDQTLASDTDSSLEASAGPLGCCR

[3] = Inhibition of p38
[4] = Inhibition of JNK-mediated c-jun phosphorylation in rat INS-1 cells by ELISA incubated for 3 hrs at 37 degC; type: cell-based; conditions: INS1, 3 h
Summary of the method: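 INS-1 β-pancreatic cells seeded at 3.5 × 10^4 cells/well in RPMI 1640 with 10% FBS, cultured overnight at 37 °C, 5% CO2. Cells exposed 3 h to 4 mM streptozoicin plus inhibitor (DMSO) in a 10-point dilution spanning four logs, then lysed. Phospho-c-jun captured overnight at 4 °C by sandwich ELISA, TMB read at 450 nm; EC50 from four-parameter logistic.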

Sequence of Mitogen-activated protein kinase 8 (P45983 whole entry): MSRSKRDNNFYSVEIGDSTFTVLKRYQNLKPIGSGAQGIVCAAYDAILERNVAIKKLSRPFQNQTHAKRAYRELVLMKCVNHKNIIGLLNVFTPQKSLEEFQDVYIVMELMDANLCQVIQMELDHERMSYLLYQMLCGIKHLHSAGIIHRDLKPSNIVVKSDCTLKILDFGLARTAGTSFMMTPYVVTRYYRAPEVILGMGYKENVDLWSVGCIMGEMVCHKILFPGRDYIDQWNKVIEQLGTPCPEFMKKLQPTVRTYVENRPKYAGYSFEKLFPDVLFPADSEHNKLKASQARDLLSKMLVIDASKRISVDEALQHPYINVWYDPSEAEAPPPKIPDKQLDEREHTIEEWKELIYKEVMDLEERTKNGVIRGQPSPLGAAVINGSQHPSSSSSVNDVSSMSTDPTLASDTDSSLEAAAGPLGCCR

Row | SMILES | IC50 [1] | IC50 [2] | inhibition [3] | IC50 [3] | IC50 [4]
1 | C=CCN1CCN(c2c(NC(=O)c3ccc(Br)o3)cccc2Nc2ccccc2)CC1 | > 20000 nM | > 20000 nM | inactive | – | –
2 | CCN1CCN(c2c(Cl)cccc2NC(=O)c2ccc(Br)o2)CC1 | 490 nM | – | – | > 20 µM | –
3 | O=C(Nc1cccc(Cl)c1N1CCNCC1)c1ccc(Br)o1 | 4100 nM | 9900 nM | inactive | – | –
4 | O=C(Nc1cccc(Cl)c1N1CCN(C(=O)C(F)(F)F)CC1)c1ccc(Br)o1 | > 20000 nM | > 20000 nM | inactive | – | –
5 | C=CCN1CCN(c2c(Cl)cccc2NC(=O)c2csc(C)n2)CC1 | – | 5800 nM | – | – | –
6 | C=CCN1CCN(c2c(NC(=O)c3ccc(Br)o3)cccc2C(F)(F)F)CC1 | > 20000 nM | > 20000 nM | inactive | – | –
7 | CC(C)N1CCN(c2c(Cl)cccc2NC(=O)c2ccc(Br)o2)CC1 | 1500 nM | 2200 nM | inactive | – | –
8 | C=CCN1CCN(c2c(NC(=O)c3ccc(Br)o3)cccc2-c2ccccc2)CC1 | > 20000 nM | > 20000 nM | inactive | – | –
9 | C#CCN1CCN(c2c(Cl)cccc2NC(=O)c2ccc(Br)o2)CC1 | 140 nM | – | inactive | – | –
10 | C=CCN1CCN(c2c(Cl)cccc2NC(=O)c2ccc[nH]2)CC1 | 4500 nM | 8900 nM | – | – | –
11 | C=CCN1CCN(c2c(Cl)cccc2NC(=O)c2cccc(Br)c2)CC1 | 7100 nM | 6400 nM | – | – | –
12 | C=CCN1CCN(c2c(Cl)cccc2NC(=O)c2ccc(C#N)cn2)CC1 | > 20000 nM | > 20000 nM | – | – | –
13 | C=CCN1CCN(c2c(Cl)cccc2NC(=O)c2ccno2)CC1 | – | 5000 nM | – | – | –
14 | Cc1cccc(NC(=O)c2ccc(Cc3ccccc3)o2)c1N1CCC2(CC1)OCCO2 | 3200 nM | 4800 nM | – | – | –
15 | CC(C)(C)OC(=O)N1CCN(c2c(Cl)cccc2NC(=O)c2ccc(Br)o2)CC1 | 6300 nM | > 20000 nM | inactive | – | –
16 | CC(=O)Nc1ccc(C(=O)Nc2cccc(C)c2N2CCC3(CC2)OCCO3)o1 | 5800 nM | 11000 nM | – | – | –
17 | Cc1cccc(NC(=O)c2ccc(Nc3ccccc3)o2)c1N1CCC2(CC1)OCCO2 | > 20000 nM | > 20000 nM | – | – | –
18 | C=CCN1CCN(c2c(Cl)cccc2NC(=O)c2cccc(C)n2)CC1 | 1800 nM | 2000 nM | – | – | –
19 | C=CCN1CCN(c2c(Br)cccc2NC(=O)c2ccc(Br)o2)CC1 | > 20000 nM | > 20000 nM | inactive | – | –
20 | C=CCN1CCN(c2c(Cl)cccc2NC(=O)c2cccc(Br)n2)CC1 | – | 2000 nM | – | – | –
21 | C=CCN1CCN(c2c(Cl)cccc2NC(=O)c2cscn2)CC1 | – | 2300 nM | – | – | –
22 | C=CCN1CCN(c2c(Cl)cccc2NC(=O)c2ncccn2)CC1 | > 20000 nM | > 20000 nM | – | – | –

More lines, in order of falling IC50 [2], values ahead:

Row | IC50 [1] | IC50 [2] | inhibition [3] | IC50 [3] | IC50 [4] | SMILES
23 | 1800 nM | 1800 nM | – | – | – | C=CCN1CCN(c2c(Cl)cccc2NC(=O)c2nc(Br)cs2)CC1
24 | 900 nM | 1400 nM | inactive | – | – | O=C(Nc1cccc(Cl)c1N1CCN(CCc2ccccc2)CC1)c1ccc(Br)o1
25 | 360 nM | 1200 nM | inactive | – | – | CN1CCN(c2c(Cl)cccc2NC(=O)c2ccc(Br)o2)CC1
26 | 880 nM | 1100 nM | inactive | – | – | O=C(Nc1cccc(Cl)c1N1CCN(Cc2ccccc2)CC1)c1ccc(Br)o1
27 | 1400 nM | 1000 nM | – | – | – | CCc1ccc(C(=O)Nc2cccc(C)c2N2CCC3(CC2)OCCO3)o1
28 | 1200 nM | 1000 nM | inactive | – | – | O=C(Nc1cccc(Cl)c1N1CCN(c2ccccn2)CC1)c1ccc(Br)o1
29 | 180 nM | 960 nM | inactive | – | – | O=C(Nc1cccc(Cl)c1N1CCN(C2CC2)CC1)c1ccc(Br)o1
30 | 630 nM | 900 nM | inactive | – | – | CCCN1CCN(c2c(Cl)cccc2NC(=O)c2ccc(Br)o2)CC1
31 | 600 nM | 810 nM | inactive | – | – | CC(=O)N1CCN(c2c(Cl)cccc2NC(=O)c2ccc(Br)o2)CC1
32 | 450 nM | 620 nM | – | – | – | COc1ccc(C(=O)Nc2cccc(C)c2N2CCC3(CC2)OCCO3)o1
33 | 400 nM | 540 nM | inactive | – | 3.3 µM | C=C(C)CN1CCN(c2c(Cl)cccc2NC(=O)c2ccc(Br)o2)CC1
34 | 330 nM | 530 nM | – | – | – | Cc1ccc(C(=O)Nc2cccc(C)c2N2CCC3(CC2)OCCO3)o1
35 | 210 nM | 410 nM | – | – | – | Cc1cccc(NC(=O)c2ccc(F)o2)c1N1CCC2(CC1)OCCO2
36 | 260 nM | 350 nM | – | – | – | Cc1cccc(NC(=O)c2ccc(C(F)F)o2)c1N1CCC2(CC1)OCCO2
37 | 240 nM | 330 nM | inactive | – | – | C=CCN1CCN(c2c(Cl)cccc2NC(=O)c2ccc(Br)o2)CC1
38 | 330 nM | 310 nM | – | – | – | C=CCN1CCN(c2c(Cl)cccc2NC(=O)c2cnc(Br)s2)CC1
39 | 110 nM | 290 nM | inactive | – | – | C#CCN1CCN(c2c(F)cccc2NC(=O)c2ccc(Br)o2)CC1
40 | 270 nM | 250 nM | inactive | – | – | O=C(Nc1cccc(Cl)c1N1CCN(Cc2ccco2)CC1)c1ccc(Br)o1
41 | 230 nM | 210 nM | – | – | – | Cc1cccc(NC(=O)c2ccc(C#N)o2)c1N1CCC2(CC1)OCCO2
42 | 180 nM | 200 nM | inactive | – | – | C=CCN1CCN(c2c(C)cccc2NC(=O)c2ccc(Br)o2)CC1
43 | 110 nM | 110 nM | – | – | – | CC#Cc1ccc(C(=O)Nc2cccc(C)c2N2CCC3(CC2)OCCO3)o1
44 | 40 nM | 80 nM | – | – | – | Cc1cccc(NC(=O)c2ccc(Cl)o2)c1N1CCC2(CC1)OCCO2
45 | 90 nM | 60 nM | – | – | – | Cc1cccc(NC(=O)c2ccc(Br)o2)c1N1CCC2(CC1)OCCO2
